Assay results taken from ChEMBL document CHEMBL3392964, “Design, synthesis, and evaluation of novel imidazo[1,2-a][1,3,5]triazines and their derivatives as focal adhesion kinase inhibitors with antitumor activity” (J Med Chem, 2015).
pIC50: −log10 of the molar value. The source made the active and inactive calls. No cut-off for these calls is given here.

How the values were obtained:
[1] = system: U-87MG ATCC; assay: Antimigratory activity in human U87MG cells after 30 mins by boyden chamber assay; assay type: functional, cell-based
[2] = system: MDA-MB-231; assay: Inhibition of colony formation in human MDA-MB-231 cells after 2 weeks by crystal violet staining-based assay; assay type: functional, cell-based; conditions: for pIC50: MDA-MB-231, 336 h
Procedure, shortened: (§1)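 Seeding: 250 cells per well for HCT-116, 300 for U87MG, MDA-MB-231 and PC-3; incubated overnight, then exposed to a range of concentrations for 2 weeks. Fixed in 4% paraformaldehyde 30 min at room temperature, stained with 0.1% crystal violet. Colonies over 50 cells counted; colony formation rate calculated; IC50 by nonlinear regression.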

[3] = (§2) Inhibition of colony formation in human HCT116 cells after 2 weeks by crystal violet staining-based assay; assay type: functional, cell-based; conditions: HCT-116, 336 h; procedure, shortened: as §1
[4] = system: HCT-116; assay: as §2; assay type: functional, cell-based; procedure, shortened: as §1
[5] = target: Focal adhesion kinase 1 (Homo sapiens, UniProt Q05397); assay: Inhibition of FAK (unknown origin) using ULight-poly GT as substrate after 1.6 hrs by TR-FRET assay
[6] = system: MDA-MB-231; assay: Antiproliferative activity against human MDA-MB-231 cells after 48 hrs by WST-1 assay; assay type: functional, cell-based; conditions: MDA-MB-231, 48 h
Procedure, shortened: (§3)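 Exponentially growing cells in DMEM/10% FBS seeded at 5 × 10^3 per well, left overnight, then exposed 48 h to compounds diluted from DMSO; WST-1 added for 2 h, absorbance at 450 nm (reference 620 nm); viability as ratio to DMSO controls; three independent experiments, triplicate points; IC50 by nonlinear regression (log inhibitor vs normalized response, variable slope).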

[7] = Antiproliferative activity against human U87MG cells after 48 hrs by WST-1 assay; assay type: functional, cell-based, U-87MG ATCC; conditions: U-87 MG; procedure, shortened: as §3
[8] = system: U-87 MG; assay: Reduction of cell adherence in human U87MG cells after 30 mins by toluidine blue staining-based […]; assay type: functional; conditions: U-87MG ATCC
Procedure, shortened: (§4)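 U87-MG cells grown in 10% serum, trypsinised, diluted to 100 000 cells/mL in 10% serum medium, then treated 30 min with compound or DMSO. 20 000 cells per well allowed to attach 1 h. Fixed in 4% paraformaldehyde 30 min, stained with 0.1% toluidine blue in 4% PFA 30 min, washed, OD read at 620 nm for attached cells.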

[9] = Antiproliferative activity against human HCT116 cells after 48 hrs by WST-1 assay; assay type: functional, cell-based; conditions: HCT-116, 48 h; procedure, shortened: as §3
[10] = (§5) Inhibition of colony formation in human U87MG cells after 2 weeks by crystal violet staining-based assay; assay type: functional, cell-based, U-87MG ATCC; conditions: U-87 MG, 336 h; procedure, shortened: as §1
[11] = system: U-87MG ATCC; assay: as §5; assay type: functional, cell-based; procedure, shortened: as §1
[12] = Antiproliferative activity against human PC3 cells after 48 hrs by WST-1 assay; assay type: functional, cell-based; conditions: PC-3, 48 h; procedure, shortened: as §3
[13] = system: PC-3; assay: (§6) Inhibition of colony formation in human PC3 cells after 2 weeks by crystal violet staining-based assay; assay type: functional, cell-based; procedure, shortened: as §1
[14] = as §6; assay type: functional, cell-based; conditions: PC-3, 336 h; procedure, shortened: as §1
[15] = system: U-87MG ATCC; assay: Antimigratory activity in human U87MG cells at 2 uM […] by transwell membrane assay; assay type: functional, cell-based
[16] = Cell cycle arrest in human HCT116 cells assessed as accumulation at G2/M phase at 0.4 uM after 24 hrs by propidium iodide staining-based flow cytometry (reference value: 14.6%); assay type: functional; conditions: HCT-116
Procedure, shortened: (§7)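 Cells plated at 10^5 per well, left overnight, then exposed 24 h to compound or vehicle; stained 15 min at 37 °C with propidium iodide/Triton buffer; DNA content by flow cytometry, phase distribution fitted by Dean–Jett–Fox; HCT-116 at 0.3–0.5 μM, U87-MG at 0.3–3 μM; significance by unpaired Student's t test; one representative experiment.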

[17] = system: HCT-116; assay: Induction of apoptosis in human HCT116 cells assessed as early apoptotic cells at 0.4 uM after 24 hrs by Annexin V-PE/7-AAD staining-based FACS analysis (reference value: 4.68%); assay type: functional
[18] = system: U-87 MG; assay: Induction of apoptosis in human U87MG cells assessed as early apoptotic cells at 0.3 uM after 24 hrs by Annexin V-PE/7-AAD staining-based FACS analysis (reference value: 0.691%); assay type: functional, U-87MG ATCC
[19] = system: U-87 MG; assay: Induction of apoptosis in human U87MG cells assessed as viable cells at 0.3 uM after 24 hrs by Annexin V-PE/7-AAD staining-based FACS analysis (reference value: 96.7%); assay type: functional, U-87MG ATCC; conditions: read-out: Activity
[20] = system: U-87MG ATCC; assay: Antiinvasive activity in human U87MG cells after 30 mins by boyden chamber assay; assay type: functional, cell-based
[21] = system: U-87 MG; assay: Induction of apoptosis in human U87MG cells assessed as necrotic cells at 0.3 uM after 24 hrs by Annexin V-PE/7-AAD staining-based FACS analysis (reference value: 1.06%); assay type: functional, U-87MG ATCC
[22] = Antimigratory activity in human U87MG cells at 0.4 uM […] by transwell membrane assay; assay type: functional, U-87MG ATCC
[23] = system: HCT-116; assay: Induction of apoptosis in human HCT116 cells at < 0.4 uM after 24 hrs by Annexin V-PE/7-AAD staining-based FACS analysis; assay type: functional, cell-based
[24] = system: HCT-116; assay: Induction of apoptosis in human HCT116 cells assessed as viable cells at 0.4 uM after 24 hrs by Annexin V-PE/7-AAD staining-based FACS analysis (reference value: 93.2%); assay type: functional; conditions: HCT-116, 24 h, read-out: Activity
[25] = system: HCT-116; assay: Induction of apoptosis in human HCT116 cells assessed as late apoptotic cells at 0.4 uM after 24 hrs by Annexin V-PE/7-AAD staining-based FACS analysis (reference value: 1.22%); assay type: functional
[26] = Antiinvasive activity in human U87MG cells after 24 hrs by matrigel assay; assay type: functional, U-87MG ATCC
Procedure, shortened: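 U-87MG pre-exposed 24 h to compound or DMSO in 3% FBS, then 4 × 10^4 cells seeded in upper chamber of impedance-based CIM-16 plate (8 μm pore membrane) coated with Matrigel/collagen; lower chamber 10% FBS; cell index monitored at 37 °C, 5% CO2 for 12 h; slope (1/h) over set interval, DMSO slope set to 100; duplicate wells, repeated twice.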

[27] = system: U-87 MG; assay: Reduction of cell adherence in human U87MG cells at 0.5 uM after 30 mins by toluidine blue staining-based […]; assay type: functional, U-87MG ATCC; set-up: scale not given: the % may be the effect or the level left; procedure, shortened: as §4
[28] = system: HCT-116; assay: Induction of apoptosis in human HCT116 cells assessed as necrotic cells at 0.4 uM after 24 hrs by Annexin V-PE/7-AAD staining-based FACS analysis (reference value: 0.885%); assay type: functional
[29] = Cell cycle arrest in human HCT116 cells assessed as accumulation at S phase at 0.4 uM after 24 hrs by propidium iodide staining-based flow cytometry (reference value: 17.7%); assay type: functional; conditions: HCT-116; procedure, shortened: as §7
[30] = system: U-87 MG; assay: Induction of apoptosis in human U87MG cells assessed as late apoptotic cells at 0.3 uM after 24 hrs by Annexin V-PE/7-AAD staining-based FACS analysis (reference value: 1.59%); assay type: functional, U-87MG ATCC
[31] = Cell cycle arrest in human U87MG cells at < 0.3 uM after 24 hrs by propidium iodide staining-based flow cytometry; assay type: functional; conditions: U-87MG ATCC; procedure, shortened: as §7
[32] = Cell cycle arrest in human HCT116 cells assessed as accumulation at G0/G1 phase at 0.4 uM after 24 hrs by propidium iodide staining-based flow cytometry (reference value: 63.8%); assay type: functional; conditions: HCT-116; procedure, shortened: as §7
[33] = Cell cycle arrest in human HCT116 cells at < 0.4 uM after 24 hrs by propidium iodide staining-based flow cytometry; assay type: functional; conditions: HCT-116; procedure, shortened: as §7
[34] = system: U-87MG ATCC; assay: Antimigratory activity in human U87MG cells at 4 uM […] by transwell membrane assay; assay type: functional, cell-based

Focal adhesion kinase 1, sequence (Q05397 whole entry): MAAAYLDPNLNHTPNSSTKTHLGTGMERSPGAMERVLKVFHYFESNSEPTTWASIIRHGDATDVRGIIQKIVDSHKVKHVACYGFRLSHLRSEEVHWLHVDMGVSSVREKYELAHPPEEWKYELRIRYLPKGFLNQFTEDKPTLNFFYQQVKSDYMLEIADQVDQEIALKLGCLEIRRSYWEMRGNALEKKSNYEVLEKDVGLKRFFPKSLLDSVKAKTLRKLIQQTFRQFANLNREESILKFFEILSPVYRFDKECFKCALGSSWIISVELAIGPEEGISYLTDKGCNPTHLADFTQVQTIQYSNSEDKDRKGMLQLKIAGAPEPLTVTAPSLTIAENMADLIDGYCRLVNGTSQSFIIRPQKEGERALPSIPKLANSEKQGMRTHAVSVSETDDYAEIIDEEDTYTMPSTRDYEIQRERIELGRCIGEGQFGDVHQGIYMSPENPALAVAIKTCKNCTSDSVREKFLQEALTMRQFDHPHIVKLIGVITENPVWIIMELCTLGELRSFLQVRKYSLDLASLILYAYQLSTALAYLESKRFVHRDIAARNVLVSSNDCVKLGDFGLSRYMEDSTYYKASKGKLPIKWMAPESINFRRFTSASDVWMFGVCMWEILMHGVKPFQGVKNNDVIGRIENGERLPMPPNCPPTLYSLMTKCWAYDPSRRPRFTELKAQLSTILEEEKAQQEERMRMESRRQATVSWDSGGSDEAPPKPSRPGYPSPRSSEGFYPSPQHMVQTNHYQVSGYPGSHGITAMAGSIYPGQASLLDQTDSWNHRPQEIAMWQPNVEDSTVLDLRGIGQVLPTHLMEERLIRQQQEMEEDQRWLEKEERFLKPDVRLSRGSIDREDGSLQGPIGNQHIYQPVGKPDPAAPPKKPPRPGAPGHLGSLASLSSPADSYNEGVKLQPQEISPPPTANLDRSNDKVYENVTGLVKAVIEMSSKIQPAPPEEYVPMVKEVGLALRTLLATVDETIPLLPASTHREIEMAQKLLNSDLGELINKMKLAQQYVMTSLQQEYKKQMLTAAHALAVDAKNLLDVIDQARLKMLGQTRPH

Row | pIC50 [2] | pIC50 [3] | pIC50 [5] | pIC50 [6] | pIC50 [10] | pIC50 [14] | Compound | Activity [1] | inhibition [2] | inhibition [4] | pIC50 [7] | Activity [8] | pIC50 [9] | inhibition [11] | pIC50 [12] | inhibition [13] | other results
1 | < 5.00 | 7.70 | 6.48 | < 5.00 | 5.85 | 6.20 | CNC(=O)c1ccccc1Nc1nc(Nc2ccc(N3CCOCC3)cc2OC)nc2nccn12 | Dose-dependent effect | Dose-dependent effect | Dose-dependent effect | 5.64 | Dose-dependent effect | 6.47 | Dose-dependent effect | 6.57 | Dose-dependent effect | Activity [15]: Active
2 | 6.28 | 6.92 | 6.92 | 5.97 | 6.66 | 5.85 | CNC(=O)c1ccccc1Nc1nc(Nc2ccc(CN)cc2)nc2nccn12 | Dose-dependent effect | Dose-dependent effect | Dose-dependent effect | 6.43 | Dose-dependent effect | 6.51 | Dose-dependent effect | 5.90 | Dose-dependent effect | Activity [16]: 61%; Activity [17]: 4.24%; Activity [18]: 1.37%; viability at 0.3 µM [19]: 96.6%; Activity [20]: Dose-dependent effect; Activity [21]: 1.26%; Activity [22]: 66.4%; Activity [23]: inactive; viability at 0.4 µM [24]: 88.7%; Activity [25]: 4.06%; Activity [26]: 50%; Activity [27]: 50%; Activity [28]: 3.03%; Activity [29]: 12.8%; Activity [30]: 0.755%; Activity [31]: Active; Activity [32]: 24.4%; Activity [33]: Active
3 | 5.41 | 6.12 | 6.64 | < 5.00 | 6.66 | 6.00 | CNC(=O)c1ccccc1Nc1nc(Nc2cc(OC)c(OC)c(OC)c2)nc2nccn12 | Dose-dependent effect |  |  | 5.38 | Dose-dependent effect | 6.02 |  | 6.46 |  | Activity [34]: Active
